Positions count from the first letter of the chain named. Activity calls are given as the source filed them. Unless noted, the calls are words filed in the database; no cut-off is given here.
What was measured:
[1] = tested on: T1, Lysosomal acid glucosylceramidase (Homo sapiens), P04062 [N409S]; experiment: Activation of glucocerebrosidase N370S mutant using 4-methylumbelliferone-beta-Glc as substrate incubated for 5 mins prior to substrate addition measured after 30 to 45 mins by HPLC analysis
T1 sequence (whole entry): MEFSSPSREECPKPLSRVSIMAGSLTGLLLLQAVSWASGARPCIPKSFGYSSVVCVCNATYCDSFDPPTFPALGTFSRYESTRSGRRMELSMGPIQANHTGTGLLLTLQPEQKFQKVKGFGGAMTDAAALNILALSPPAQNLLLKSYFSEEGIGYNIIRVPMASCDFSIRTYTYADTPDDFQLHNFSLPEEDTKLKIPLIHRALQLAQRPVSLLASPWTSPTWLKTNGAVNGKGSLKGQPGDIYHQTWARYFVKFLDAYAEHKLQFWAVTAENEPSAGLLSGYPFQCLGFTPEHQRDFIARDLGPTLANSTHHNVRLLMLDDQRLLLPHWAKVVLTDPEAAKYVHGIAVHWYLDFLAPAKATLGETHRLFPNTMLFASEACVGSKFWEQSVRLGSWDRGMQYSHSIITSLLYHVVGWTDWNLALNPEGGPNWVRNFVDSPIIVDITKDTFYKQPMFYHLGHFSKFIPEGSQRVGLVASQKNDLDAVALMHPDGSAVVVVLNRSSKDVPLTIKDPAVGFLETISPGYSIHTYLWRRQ
Method in brief: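 N370S/N370S patient spleen homogenate at 140 μg/well. Compound was tested at 9 concentrations, 1:2 dilutions from 50 μM. Substrate was 2 mM 4MU-Glc or the C12-BODIPY substrate at 25 μM; other conditions as the plate assay. Stopped reactions were separated on C18 HPLC with fluorescence detection: 4MU at 365/440 nm, C12-BODIPY-Cer at 506/540 nm.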

[2] = Activation of alpha-galactosidase using 4-MU-alpha-galactose as substrate
[3] = tested on: T1, Lysosomal acid glucosylceramidase (Homo sapiens), P04062 [N409S]; experiment: Activation of Glucocerebrosidase N370S/N370S mutant translocation to lysosome in Gaucher patient dermal fibroblasts at 5 uM incubated for 6 days by LAMP2 colocalization-based laser scanning confocal microscopic analysis relative to vehicle-treated control
Method in brief: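 N370S/N370S Gaucher dermal fibroblasts were treated 6 days at 1, 5 or 25 μM, with DMSO vehicle control. Cells were fixed in 3% paraformaldehyde, permeabilized with Triton-X and stained with anti-GCase R386 (Alexa555), anti-LAMP-2 (Alexa488) and DAPI. Confocal imaging used constant laser settings, scoring GCase/LAMP-2 colocalization.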

Liver [4] = experiment: Metabolic stability in CD1 mouse liver microsomes assessed as compound remaining at 1 uM after 60 mins by LC/MS/MS analysis in presence of NADPH; type: ADME, Microsome; conditions: 1 h
Method in brief: (§1)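 Compound at 1 μM was incubated in duplicate with CD-1 mouse liver microsomes at 37 °C in 100 mM potassium phosphate pH 7.4 with 3 mM MgCl₂, with or without 2 mM NADPH, for 60 min. Reaction was quenched in cold acidified MeCN with internal standard. Parent was quantified by LC−MS/MS as percent of time zero.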

Brain [5] = experiment: Tmax in C57BL/6 mouse brain at 50 mg/kg, ip; type: ADME, organism-based; parameters: dose 50 mg/kg, route intraperitoneal; conditions: in vivo
Method in brief: (§2)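 Male C57BL/6 mice, 18−26 g, given a single ip dose of 50 mpk in 20% PEG 400 + 80% (20% HP-β-CD). Plasma, brain and liver were sampled, and brain and liver were homogenized in 3 volumes of PBS pH 7.4 (dilution factor 4). Analysis was by LC−MS/MS. Mean profiles N = 3.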

Plasma [6] = experiment: AUClast in C57BL/6 mouse plasma at 50 mg/kg, ip; type: ADME, organism-based; parameters: time 0 - last, dose 50 mg/kg, route intraperitoneal; conditions: in vivo; method in brief: as §2
[7] = target: T2, Lysosomal acid glucosylceramidase (Homo sapiens) (UniProt P04062); experiment: Activation of wild type glucocerebrosidase translocation to lysosome in human dermal fibroblast incubated for 6 days by LAMP2 colocalization-based laser scanning confocal microscopic analysis relative to vehicle-treated control
T2 sequence (whole entry): T1 sequence (whole entry) with S409N

Caco-2 = experiment: Efflux ratio of apparent permeability from basal to apical to apical to basal side of human Caco2 cells after 2 hrs; type: ADME, cell-based; conditions: caco-2, 2 h
Method in brief: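 Caco-2 monolayers were grown 3 weeks, with integrity checked by Lucifer yellow. Compound was added apically (pH 6.5 HBSS/HEPES/glucose buffer) or basolaterally (pH 7.4) and incubated 2 h. Transfer was quantified by LC−MS/MS and expressed as P_app. Efflux ratio is P_app B→A over A→B.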

[8] = Cytotoxicity against human dermal fibroblasts isolated from Gcase N370S carrier at 5 uM after 6 days; type: cell-based; conditions: fibroblast, 144 h
Method in brief: (§3)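 Fibroblasts of the stated genotype were seeded at 5000 cells/well. After 1 day they were switched to OPTI-MEM with 5% FBS and treated 6 days with compound. Viability was read by CellTiter-Glo luminescence on a parallel plate.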

Plasma [9] = experiment: AUC (infinity) in C57BL/6 mouse plasma at 50 mg/kg, ip; type: ADME, organism-based; parameters: time infinity, dose 50 mg/kg, route intraperitoneal; conditions: in vivo; method in brief: as §2
[10] = Cytotoxicity against human dermal fibroblasts expressing GCase L444P/L444P mutant at 5 uM after 6 days; type: cell-based; conditions: fibroblast, 144 h; method in brief: as §3
[11] = tested on: T1, Lysosomal acid glucosylceramidase (Homo sapiens), P04062 [N409S]; experiment: Activation of glucocerebrosidase N370S mutant in Gaucher patient spleen homogenates using 4-methylumbelliferone-Glc as substrate assessed as half-maximal activation concentration incubated for 5 mins prior to substrate addition measured after 30 to 45 mins by fluorimetric analysis; type: tissue-based
Method in brief: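 Spleen homogenate (27 μg final) in pH 5 citrate/phosphate buffer with KCl, NaCl, MgCl₂ and 0.01% Tween-20. Compound was titrated 0.5 nM to 58 μM and preincubated 5 min at room temperature. Reaction used 1 mM 4MU-Glc for 30−45 min at 37 °C and was stopped with NaOH/glycine pH 10. Read-out was fluorescence at Ex 365/Em 440 nm. AC₅₀ is the average of N = 2.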

Plasma [12] = experiment: Tmax in C57BL/6 mouse plasma at 50 mg/kg, ip; type: ADME, organism-based; parameters: dose 50 mg/kg, route intraperitoneal; conditions: in vivo; method in brief: as §2
Brain [13] = experiment: AUClast in C57BL/6 mouse brain at 50 mg/kg, ip; type: ADME, organism-based; parameters: dose 50 mg/kg, route intraperitoneal, time 0 - last; conditions: in vivo; method in brief: as §2
Liver [14] = experiment: Metabolic stability in CD1 mouse liver microsomes assessed as compound remaining at 1 uM after 60 mins by LC/MS/MS analysis in absence of NADPH; type: ADME, Microsome; conditions: 1 h; method in brief: as §1

Activity [1]: Dose-dependent effect | Activity [2]: inactive | Activity [3]: Active | Stability (Liver [4]): 45% | Tmax (Brain [5]): 15 min | AUClast (Plasma [6]): 0.434 µg·h/mL | Activity [7]: Active | Ratio (Caco-2): 0.3 | AUC (Plasma [9]): 0.474 µg·h/mL | Activity [11]: 0.36 µM | Tmax (Plasma [12]): 15 min | AUClast (Brain [13]): 1.26 µg·h/mL | Stability (Liver [14]): 42%
SMILES: C#Cc1ccc(NC(=O)c2cnn3c(C)cc(C)nc23)cc1
Activity [8]: Non-toxic | Activity [10]: Non-toxic

Reference: ChEMBL document CHEMBL2169863, “Discovery, structure-activity relationship, and biological evaluation of noninhibitory small molecule chaperones of glucocerebrosidase” (J Med Chem, 2012)
